Test results taken from ChEMBL document CHEMBL2434854, “Synthesis and anticancer activity of some novel trifluoromethylquinolines carrying a biologically active benzenesulfonamide moiety” (Eur J Med Chem, 2013).

Legend:
Assay type in all cases: functional, cell-based; call rule not given here
[1] = tested on: LoVo; assay: Anticancer activity against human LoVo cells after 48 hrs by SRB assay
How it was run: (§1)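 Cells seeded 10^4 cells/well and allowed to attach for 24 h, then exposed to compounds dissolved in DMSO at 10, 25, 50 and 100 μM, triplicate wells per concentration, for 48 h at 37 °C in 5% CO2. Fixed, stained 30 min with 0.4% (wt/vol) SRB in 1% acetic acid, washed four times with 1% acetic acid, dye recovered in Tris-EDTA, absorbance read. IC50 taken from survival curves; doxorubicin reference.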

[2] = Anticancer activity against human […] cells after 48 hrs by SRB assay; how it was run: as §1
[3] = tested on: HT-1080; assay: Anticancer activity against human HT1080 cells after 48 hrs by SRB assay; conditions: HT-1080, 48 h; how it was run: as §1
[4] = tested on: MDA-MB-231; assay: Anticancer activity against human MDA-MB-231 cells after 48 hrs by SRB assay; how it was run: as §1
[5] = tested on: HepG2; assay: Anticancer activity against human HepG2 cells after 48 hrs by SRB assay; how it was run: as §1
[6] = tested on: HeLa; assay: Anticancer activity against human HeLa cells after 48 hrs by SRB assay; how it was run: as §1
[7] = Homo sapiens, LoVo, 48 h, read-out: IC50
[8] = Homo sapiens, 48 h, read-out: IC50
[9] = Homo sapiens, MDA-MB-231, 48 h, read-out: IC50
[10] = Homo sapiens, HepG2, 48 h, read-out: IC50
[11] = Homo sapiens, HeLa, 48 h, read-out: IC50

| Compound | IC50 [1, 7] [µM] | IC50 [2, 8] [µM] | IC50 [3] [µM] | IC50 [4, 9] [µM] | IC50 [5, 10] [µM] | IC50 [6, 11] [µM] | IC50 ([6]; hela) | IC50 [2] | IC50 ([5]; hepg2) | IC50 ([1]; lovo) | IC50 ([4]; mda-mb-231) |
| --- | --- | --- | --- | --- | --- | --- | --- | --- | --- | --- | --- |
| Nc1ccc(S(=O)(=O)Nc2ccnc3cc(C(F)(F)F)ccc23)cc1 | 53.6 | 29.2 | 29.6 | 30.9 | 93.1 | 46 |  |  |  |  |  |
| NS(=O)(=O)c1ccc(Nc2ccnc3cc(C(F)(F)F)ccc23)cc1 | 26.6 | 79 | 56.1 | 34.4 | 50.8 | 61.2 |  |  |  |  |  |
| O=S(=O)(Nc1nccs1)c1ccc(N/C(S)=N\c2ccnc3cc(C(F)(F)F)ccc23)cc1 | 67.1 | 27.2 | 27.3 | 24.4 | 28.2 | 95.2 |  |  |  |  |  |
| O=S(=O)(Nc1ncccn1)c1ccc(N/C(S)=N\c2ccnc3cc(C(F)(F)F)ccc23)cc1 | 34.7 | 37.8 | 29.1 | 45.2 | 42.1 |  | Not Active |  |  |  |  |
| Cc1cc(C)nc(NS(=O)(=O)c2ccc(N/C(S)=N\c3ccnc4cc(C(F)(F)F)ccc34)cc2)n1 | 40.2 | 43.4 | 29.5 | 52.9 | 72.2 | 33 |  |  |  |  |  |
| O=S(=O)(Nc1ccccn1)c1ccc(Nc2ccnc3cc(C(F)(F)F)ccc23)cc1 | 20.2 | 30.4 | 41.8 | 18.4 | 46.1 | 44.8 |  |  |  |  |  |
| COc1cccc2c1C(=O)c1c(O)c3c(c(O)c1C2=O)C[C@@](O)(C(=O)CO)C[C@@H]3O[C@H]1C[C@H](N)[C@H](O)[C@H](C)O1 [DOXORUBICIN] | 24.3 | 32.8 | 19.2 | 34 | 27.1 | 30.2 |  |  |  |  |  |
| Cc1cc(C)nc(NS(=O)(=O)c2ccc(Nc3ccnc4cc(C(F)(F)F)ccc34)cc2)n1 | 44.3 |  | 32.8 | 36.2 |  | 32 |  | Not Active | Not Active |  |  |
| Cc1ccnc(NS(=O)(=O)c2ccc(Nc3ccnc4cc(C(F)(F)F)ccc34)cc2)n1 |  | 62.5 | 32.5 |  |  |  | Not Active |  | Not Active | Not Active | Not Active |
| Cc1noc(NS(=O)(=O)c2ccc(Nc3ccnc4cc(C(F)(F)F)ccc34)cc2)c1C | 36 | 53.1 | 31.9 | 39.3 | 40.8 |  | Not Active |  |  |  |  |
| COc1cc(NS(=O)(=O)c2ccc(N/C(S)=N\c3ccnc4cc(C(F)(F)F)ccc34)cc2)nc(OC)n1 | 76.7 | 64.5 | 29.5 | 52.1 | 76.7 | 53.8 |  |  |  |  |  |
| Cc1noc(NS(=O)(=O)c2ccc(N/C(S)=N\c3ccnc4cc(C(F)(F)F)ccc34)cc2)c1C | 67 | 34 | 27.7 | 27.9 | 36.8 |  | Not Active |  |  |  |  |
| COc1ncnc(NS(=O)(=O)c2ccc(Nc3ccnc4cc(C(F)(F)F)ccc34)cc2)c1OC | 39.9 | 36.9 | 26 | 49.4 | 66.1 |  | Not Active |  |  |  |  |
| O=C(Nc1ccccc1)NS(=O)(=O)c1ccc(Nc2ccnc3cc(C(F)(F)F)ccc23)cc1 | 19.7 | 18.4 | 17.9 | 18.4 | 27.6 | 35.3 |  |  |  |  |  |
| COc1cc(NS(=O)(=O)c2ccc(Nc3ccnc4cc(C(F)(F)F)ccc34)cc2)nc(OC)n1 | 50.4 | 37.9 | 39.2 |  | 83.8 | 83.2 |  |  |  |  | Not Active |
| O=S(=O)(Nc1nccs1)c1ccc(Nc2ccnc3cc(C(F)(F)F)ccc23)cc1 |  | 66.1 | 40.3 | 90.8 |  | 70.8 |  |  | Not Active | Not Active |  |
| Cc1cc(NS(=O)(=O)c2ccc(Nc3ccnc4cc(C(F)(F)F)ccc34)cc2)on1 | 33.6 | 74.8 | 33.5 | 74.8 | 33.5 | 97.6 |  |  |  |  |  |
| CC(=O)NS(=O)(=O)c1ccc(N/C(S)=N\c2ccnc3cc(C(F)(F)F)ccc23)cc1 | 30 | 37.6 | 28.3 | 58.6 | 28.4 | 37.6 |  |  |  |  |  |
| CC(=O)NS(=O)(=O)c1ccc(Nc2ccnc3cc(C(F)(F)F)ccc23)cc1 | 51.5 | 64.2 | 41.6 | 75.6 | 46 |  | Not Active |  |  |  |  |
| O=C(Nc1ccccc1)Nc1ccc(S(=O)(=O)Nc2ccnc3cc(C(F)(F)F)ccc23)cc1 | 30.2 | 24.5 | 25.4 | 52.9 |  | 41 |  |  | Not Active |  |  |
| Cc1cc(NS(=O)(=O)c2ccc(N/C(S)=N\c3ccnc4cc(C(F)(F)F)ccc34)cc2)on1 |  | 60.2 | 27.3 | 80.3 | 28.5 | 60.2 |  |  |  | Not Active |  |
| COc1ncnc(NS(=O)(=O)c2ccc(N/C(S)=N\c3ccnc4cc(C(F)(F)F)ccc34)cc2)c1OC | 28.4 | 81.8 | 22.8 | 83 | 77.2 |  | Not Active |  |  |  |  |
| O=S(=O)(Nc1ncccn1)c1ccc(Nc2ccnc3cc(C(F)(F)F)ccc23)cc1 | 27.4 | 34.2 | 27.2 | 54.7 |  | 78.1 |  |  | Not Active |  |  |
| O=S(=O)(Nc1ccnn1-c1ccccc1)c1ccc(Nc2ccnc3cc(C(F)(F)F)ccc23)cc1 | 56.8 | 52.8 | 25.8 | 52.8 | 82.6 | 34.1 |  |  |  |  |  |
| N=C(N)NS(=O)(=O)c1ccc(Nc2ccnc3cc(C(F)(F)F)ccc23)cc1 | 24.7 | 55.2 | 49.8 | 28.8 |  | 41.3 |  |  | Not Active |  |  |
| O=S(=O)(Nc1ccccn1)c1ccc(N/C(S)=N\c2ccnc3cc(C(F)(F)F)ccc23)cc1 | 87.5 | 33.5 | 28 | 49.3 | 28 | 68.8 |  |  |  |  |  |
| NS(=O)(=O)c1ccc(N/C(S)=N\c2ccnc3cc(C(F)(F)F)ccc23)cc1 | 34.5 | 36.6 | 31 | 52.9 | 52.2 | 36.6 |  |  |  |  |  |
| Cc1ccnc(NS(=O)(=O)c2ccc(N/C(S)=N\c3ccnc4cc(C(F)(F)F)ccc34)cc2)n1 | 31 | 31 | 28.7 | 29.8 |  | 31 |  |  | Not Active |  |  |
| N=C(N)NS(=O)(=O)c1ccc(N/C(S)=N\c2ccnc3cc(C(F)(F)F)ccc23)cc1 | 23.9 | 23.9 | 24.3 |  | 33.5 | 23.9 |  |  |  |  | Not Active |
